Laboratory results from ChEMBL document CHEMBL1123977, “Synthesis, receptor binding, and tissue distribution of (17 alpha,20E)- and (17 alpha,20Z)-21-[125I]iodo-19-norpregna-1,3,5(10), 20-tetraene-3,17-diol ” (1988).
Where “and” joins values, the source holds several entries; their conditions need not be identical. Equal entries are not always repeated.

Legend:
[1] = organism: Rattus norvegicus; test: Effect of Co-injection with estradiol on the uterus to blood ratio (Co-injected with 60 microg of estradiol (E2)); assay type: functional
How it was run: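 Immature female Fischer rats (24 days, 55-60 g) received 3 μCi (111 kBq) 125I-labelled steroid iv via the lateral tail vein, in 200 μL 9% ethanol-saline with 1% Tween 80, co-injected with 60 μg unlabelled estradiol. Killed at 2 h. Uterus and blood were KCl-washed and gamma-counted as PDK. Ratio is the mean of three rats; % change is versus tracer-only animals.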

[2] = test system: Rattus norvegicus; test: Mean uptake in thyroid 2 hr after intravenous injection of 3 microCi (111 kBq) in presence of 60 ug coinjected estradiol; assay type: functional, Thyroid gland
How it was run: (§1)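 Immature female Fischer rats (24 days old, 55-60 g) had free access to food and water. They were warmed under an infrared lamp, then given 200 μL HPLC-purified 125I-labeled steroid (3 μCi, 111 kBq) in saline with 9% ethanol and 1% Tween 80 via the lateral tail vein. Where stated, 60 μg unlabeled estradiol was co-injected. Rats were killed at 1, 2 or 5 h. Tissues were KCl-washed, blotted, weighed and gamma-counted against a reference of the injectate. Results are PDK (% dose × kg/g), mean and SD of three rats.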

[3] = test system: Rattus norvegicus; test: Mean uptake in adrenals 2 hr after intravenous injection of 3 uM Ci (111 kBq) in presence of 60 ug coinjected estradiol; assay type: functional, Adrenal gland; how it was run: as §1
[4] = test system: Rattus norvegicus; test: Mean uptake in brain 2 hr after intravenous injection of 3 microCi (111 kBq); assay type: functional; how it was run: as §1
[5] = test system: Rattus norvegicus; test: Mean uptake in muscles 5 hr after intravenous injection of 3 microCi (111 kBq); assay type: functional, Muscle tissue; how it was run: as §1
[6] = test system: Rattus norvegicus; test: Mean uptake in uterus 2 hr after intravenous injection of 3 microCi (111 kBq); assay type: functional
How it was run: (§2)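 Immature female Fischer rats (24 days old, 55-60 g), food and water free. 3 μCi (111 kBq) HPLC-purified 125I-labeled steroid given iv via lateral tail vein in 200 μL saline containing 9% ethanol and 1% Tween 80; receptor-saturation group co-injected with 60 μg unlabeled estradiol. Sacrificed at set times; uterus washed with 0.154 M KCl, blotted, weighed, gamma counted against injected reference; expressed as PDK (% dose × kg/g), mean of three rats.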

[7] = test system: Rattus norvegicus; test: Mean uptake in ovaries 1 hr after intravenous injection of 3 microCi (111 kBq) of the compound; assay type: functional, Female gonad; how it was run: as §1
[8] = test system: Rattus norvegicus; test: Mean uptake in kidneys 2 hr after intravenous injection of 3 microCi (111 kBq); assay type: functional; how it was run: as §1
[9] = test system: Rattus norvegicus; test: Mean uptake in spleen 1 hr after intravenous injection of 3 microCi (111 kBq) of the compound; assay type: functional; how it was run: as §1
[10] = test system: Rattus norvegicus; test: Mean uptake in ovaries 5 hr after intravenous injection of 3 microCi (111 kBq); assay type: functional, Female gonad; how it was run: as §1
[11] = test system: Rattus norvegicus; test: Mean uptake in spleen 5 hr after intravenous injection of 3 microCi (111 kBq); assay type: functional; how it was run: as §1
[12] = test system: Rattus norvegicus; test: Mean uptake in adrenals 1 hr after intravenous injection of 3 microCi (111 kBq) of the compound; assay type: functional, Adrenal gland; how it was run: as §1
[13] = test system: Rattus norvegicus; test: Mean uptake in liver 5 hr after intravenous injection of 3 microCi (111 kBq); assay type: functional; how it was run: as §1
[14] = test system: Rattus norvegicus; test: Mean uptake in spleen 2 hr after intravenous injection of 3 microCi (111 kBq); assay type: functional; how it was run: as §1
[15] = test system: Rattus norvegicus; test: Mean uptake in lungs 5 hr after intravenous injection of 3 microCi (111 kBq); assay type: functional; how it was run: as §1
[16] = test system: Rattus norvegicus; test: Mean uptake in kidneys 1 hr after intravenous injection of 3 microCi (111 kBq) of the compound; assay type: functional; how it was run: as §1
[17] = test system: Rattus norvegicus; test: Mean uptake in kidneys 5 hr after intravenous injection of 3 microCi (111 kBq); assay type: functional; how it was run: as §1
[18] = test system: Rattus norvegicus; test: In vivo deiodination in 5 hr after administration of compound; assay type: functional
How it was run: (§3)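 In immature female Fischer rats given 3 μCi (111 kBq) of 125I-steroid iv, deiodination was estimated from thyroid PDK at 1, 2 or 5 h, or at 2 h with 60 μg co-injected estradiol. Thyroid uptake after [125I]NaI injection at the same time interval was taken as 100%.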

[19] = test system: Rattus norvegicus; test: In vivo deiodination in 2 hour after administration of compound in presence of 60 microg of estradiol; assay type: functional; how it was run: as §3
[20] = test system: Rattus norvegicus; test: Mean uptake in lungs 2 hr after intravenous injection of 3 microCi (111 kBq); assay type: functional; how it was run: as §1
[21] = test system: Rattus norvegicus; test: Mean uptake in ovaries 2 hr after intravenous injection of 3 microCi (111 kBq); assay type: functional, Female gonad; how it was run: as §1
[22] = test system: Rattus norvegicus; test: Mean uptake in thyroid 1 hr after intravenous injection of 3 microCi (111 kBq) of the compound; assay type: functional, Thyroid gland; how it was run: as §1
[23] = test system: Rattus norvegicus; test: Mean uptake in uterus 5 hr after intravenous injection of 3 microCi (111 kBq); assay type: functional; how it was run: as §2
[24] = test system: Rattus norvegicus; test: Mean uptake in muscle 2 hr after intravenous injection of 3 microCi (111 kBq); assay type: functional, Muscle tissue; how it was run: as §1
[25] = test system: Rattus norvegicus; test: Mean uptake in brain 2 hr after intravenous injection of 3 uM Ci (111 kBq) in presence of 60 ug coinjected estradiol; assay type: functional; how it was run: as §1
[26] = test system: Rattus norvegicus; test: Mean uptake in blood 5 hr after intravenous injection of 3 microCi (111 kBq); assay type: functional; how it was run: as §1
[27] = test system: Rattus norvegicus; test: Mean uptake in liver 2 hr after intravenous injection of 3 microCi (111 kBq) in presence of 60 ug coinjected estradiol; assay type: functional; how it was run: as §1
[28] = test system: Rattus norvegicus; test: Mean uptake in liver 2 hr after intravenous injection of 3 microCi (111 kBq); assay type: functional; how it was run: as §1
[29] = test system: Rattus norvegicus; test: Mean uptake in lungs 2 hr after intravenous injection of 3 uM Ci (111 kBq) in presence of 60 ug coinjected estradiol; assay type: functional; how it was run: as §1
[30] = test system: Rattus norvegicus; test: Mean uptake in spleen 2 hr after intravenous injection of 3 microCi (111 kBq) in presence of 60 ug coinjected estradiol; assay type: functional; how it was run: as §1
[31] = test system: Rattus norvegicus; test: Mean uptake in brain 1 hr after intravenous injection of 3 microCi (111 kBq) of the compound; assay type: functional; how it was run: as §1
[32] = test system: Rattus norvegicus; test: Mean uptake in thyroid 2 hr after intravenous injection of 3 microCi (111 kBq); assay type: functional, Thyroid gland; how it was run: as §1
[33] = test system: Rattus norvegicus; test: In vivo deiodination in 2 hour after administration of compound; assay type: functional; how it was run: as §3
[34] = test system: Rattus norvegicus; test: Mean uptake in blood 2 hr after intravenous injection of 3 microCi (111 kBq) in presence of 60 ug coinjected estradiol; assay type: functional; how it was run: as §1
[35] = test system: Rattus norvegicus; test: Mean uptake in muscle 1 hr after intravenous injection of 3 microCi (111 kBq) of the compound; assay type: functional, Muscle tissue; how it was run: as §1
[36] = test system: Rattus norvegicus; test: Mean uptake in uterus 1 hr after intravenous injection of 3 microCi (111 kBq) of the compound; assay type: functional; how it was run: as §1
[37] = test system: Rattus norvegicus; test: Mean uptake in kidneys 2 hr after intravenous injection of 3 microCi (111 kBq) in presence of 60 ug coinjected estradiol; assay type: functional, Kidney; how it was run: as §1
[38] = test system: Rattus norvegicus; test: Mean uptake in blood after intravenous injection of 3 microCi (111 kBq) of the compound; assay type: functional; how it was run: as §1
[39] = test system: Rattus norvegicus; test: Mean uptake in lungs 1 hr after intravenous injection of 3 microCi (111 kBq) of the compound; assay type: functional; how it was run: as §1
[40] = test system: Rattus norvegicus; test: Mean uptake in adrenals 5 hr after intravenous injection of 3 microCi (111 kBq); assay type: functional, Adrenal gland; how it was run: as §1
[41] = test system: Rattus norvegicus; test: Mean uptake in adrenals 2 hr after intravenous injection of 3 microCi (111 kBq); assay type: functional, Adrenal gland; how it was run: as §1
[42] = test system: Rattus norvegicus; test: Mean uptake in liver 1 hr after intravenous injection of 3 microCi (111 kBq) of the compound; assay type: functional; how it was run: as §1
[43] = test system: Rattus norvegicus; test: Mean uptake in uterus 2 hr after intravenous injection of 3 uM Ci (111 kBq) in presence of 60 ug coinjected estradiol; assay type: functional; how it was run: as §2
[44] = test system: Rattus norvegicus; test: In vivo deiodination in 1 hour after administration of compound; assay type: functional; how it was run: as §3
[45] = test system: Rattus norvegicus; test: Mean uptake in blood 2 hr after intravenous injection of 3 microCi (111 kBq); assay type: functional; how it was run: as §1
[46] = test system: Rattus norvegicus; test: Mean uptake in ovaries 2 hr after intravenous injection of 3 microCi (111 kBq) in presence of 60 ug coinjected estradiol; assay type: functional, Female gonad; how it was run: as §1
[47] = test system: Rattus norvegicus; test: Mean uptake in spleen 2 hr after intravenous injection of 3 uM Ci (111 kBq) in presence of 60 ug coinjected estradiol; assay type: functional; how it was run: as §1
[48] = test system: Rattus norvegicus; test: Mean uptake in lungs 2 hr after intravenous injection of 3 microCi (111 kBq) in presence of 60 ug coinjected estradiol; assay type: functional; how it was run: as §1
[49] = test system: Rattus norvegicus; test: Mean uptake in spleen 2 hr after intravenous injection of 3 uM Ci (111 kBq); assay type: functional; how it was run: as §1
[50] = test system: Rattus norvegicus; test: Mean uptake in ovaries 2 hr after intravenous injection of 3 uM Ci (111 kBq) in presence of 60 ug coinjected estradiol; assay type: functional, Female gonad; how it was run: as §1
[51] = test system: Rattus norvegicus; test: Mean uptake in adrenals 2 hr after intravenous injection of 3 microCi (111 kBq) in presence of 60 ug coinjected estradiol; assay type: functional, Adrenal gland; how it was run: as §1
[52] = test system: Rattus norvegicus; test: Mean uptake in blood 1 hr after intravenous injection of 3 microCi (111 kBq) of the compound; assay type: functional; how it was run: as §1

C[C@]12CC[C@@H]3c4ccc(O)cc4CC[C@H]3[C@@H]1CC[C@@]2(O)/C=C/[125I]
Change [1]: -41%
Uterus to blood ratio [1]: 2.32
PDK [2]: 2300
PDK [3]: 73
PDK [4]: 12
PDK [5]: 4
PDK [6]: 35
PDK [7]: 108
PDK [8]: 27
PDK [9]: 27
PDK [10]: 16
PDK [11]: 4
PDK [12]: 175
PDK [13]: 55
PDK [14]: 10
PDK [15]: 8
PDK [16]: 71
PDK [17]: 10
Deiodination [18]: 4.4%
Deiodination [19]: 1.7%
PDK [20]: 25
PDK [21]: 43
PDK [22]: 1331
PDK [23]: 11
PDK [24]: 11 and 13
PDK [25]: 14
PDK [26]: 9
PDK [27]: 106
PDK [28]: 92
PDK [29]: 28
PDK [30]: 11
PDK [31]: 38
PDK [32]: 2870
Deiodination [33]: 2.1%
PDK [34]: 10
PDK [35]: 30
PDK [36]: 92
PDK [37]: 29
PDK [38]: 17
PDK [39]: 49
PDK [40]: 21
PDK [41]: 72
PDK [42]: 245
PDK [43]: 22
Deiodination [44]: 2%
PDK [45]: 10
PDK [46]: 39

C[C@]12CC[C@@H]3c4ccc(O)cc4CC[C@H]3[C@@H]1CC[C@@]2(O)/C=C\[125I]
Change [1]: -78%
Uterus to blood ratio [1]: 3
PDK [2]: 4975
PDK [47]: 10
PDK [4]: 11
PDK [5]: 5
PDK [6]: 166
PDK [7]: 116
PDK [8]: 32
PDK [9]: 19
PDK [10]: 50
PDK [11]: 9
PDK [12]: 154
PDK [13]: 57
PDK [48]: 26
PDK [15]: 18
PDK [16]: 58
PDK [17]: 20
Deiodination [18]: 17%
PDK [49]: 11
Deiodination [19]: 3.7%
PDK [20]: 25
PDK [21]: 85
PDK [22]: 2547
PDK [23]: 106
PDK [24]: 10
PDK [25]: 14
PDK [50]: 36
PDK [26]: 17
PDK [27]: 83
PDK [28]: 84
PDK [51]: 77
PDK [31]: 34
PDK [32]: 3718
Deiodination [33]: 2.8%
PDK [34]: 14
PDK [35]: 24
PDK [36]: 228
PDK [37]: 29
PDK [39]: 44
PDK [52]: 16
PDK [40]: 23
PDK [41]: 67
PDK [42]: 148
PDK [43]: 41
Deiodination [44]: 3.8%
PDK [45]: 12
